Experiments:
[1] = melting temperature; fluorescence melt of hairpins on a sequencing array, two-state fit, raised by 9.35 °C to match UV melts; conditions: sodium 0.088 M
Method in brief: (§1)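 On a sequenced MiSeq flow cell, library hairpins with annealed Cy3 and quencher oligos were imaged for Cy3 fluorescence in 2.5 °C steps up to 60 °C, in 50 mM Na-HEPES pH 8.0, 25 mM NaCl. Normalisation used pre-quench Cy3 and control constructs. Bootstrapped two-state fits gave melting temperature and folding enthalpy, combined by inverse variance across four replicates and with fitted temperatures raised by 9.35 °C to match UV melts.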

[2] = folding enthalpy; higher = less favourable; fluorescence melt of hairpins on a sequencing array, two-state fit; conditions: sodium 0.088 M
Method in brief: as §1

Sequence	Tm [1]	folding enthalpy [2]
GGTGAGGGAAACCTCACC (((((((....)))))))	67.5 °C	-43.2 kcal/mol
GATCATACGATGATC ((((((...))))))	46.9 °C	-29.4 kcal/mol
GAGATGGGAAACTATCTC (((((.(....).)))))	40.7 °C	-32 kcal/mol
GATCGCTTTCGCGATC ((((((....))))))	67.4 °C	-38.4 kcal/mol
GAACTGGGAAACCGGTTC ((((.((....)).))))	50.1 °C	-39.6 kcal/mol
GATCAATTCTTTGATC ((((((....))))))	47.8 °C	-35.9 kcal/mol
GTAGGTGGAAACATCTGC (.((.((....)).)).)	30 °C	-18.4 kcal/mol
GTCAGCGAAAGCTGAGAC ((((((....)))..)))	49 °C	-8.85 kcal/mol
GATCCGTTGACGGATC ((((((....))))))	61.8 °C	-39.1 kcal/mol
GATCGCCTCTGCGATC ((((((....))))))	66.5 °C	-37 kcal/mol
GTGGTAGGAAACTACTAC ((.((((....)))).))	41.8 °C	-32.2 kcal/mol
GCTGACGAAAGTCAGAGC ((((((....)))..)))	55.8 °C	-13.4 kcal/mol
GTTACTGAAAAGTAAC ((((((....))))))	49.4 °C	-33.8 kcal/mol
GGGGACGAAAGTCGCCCC ((((((....)))..)))	65.4 °C	-11 kcal/mol
GATCAATAGTTTGATC ((((((....))))))	42.7 °C	-30.6 kcal/mol
GGGATACGAAAGTACCC (((.(((....))))))	51.2 °C	-27.4 kcal/mol
GATCCGTATACGGATC ((((((....))))))	62.1 °C	-45.4 kcal/mol
GTTTTCGGAAACGAGAAC (((.(((....))).)))	41.6 °C	-27.4 kcal/mol
GTCCGAGCGAAAGCTGAC (((..(((....))))))	37.2 °C	-14.5 kcal/mol
GAGAAACCGAAAGGTCTC (((..(((....))))))	34.1 °C	-16.8 kcal/mol
GCCGGCGAAAGCCAAGGC ((((((....)))..)))	65.3 °C	-22.8 kcal/mol
GGCGATGGAAACGTCGTC (.(((.(....).))).)	46.2 °C	-39.5 kcal/mol
GGATGAGAAATCATCC ((((((....))))))	52.9 °C	-42.4 kcal/mol

Sequence	Tm [1]	folding enthalpy [2]
GTAATGCGAAAGCATAC (((.(((....))))))	46 °C	-13.3 kcal/mol
GCGTGGCGAAAGCAAGGC ((.(.((....)).).))	46.6 °C	-18.8 kcal/mol
GCCTACCGAAAGGTCGGC (((.(((....))).)))	56.5 °C	-39.7 kcal/mol
GAAACCCGAAAGGGATTC (((.(((....))).)))	49.3 °C	-23.6 kcal/mol
GGCGCCTCGAAAGAGGCC (((..(((....))))))	50.5 °C	-8.15 kcal/mol
GATCCAAAGCTGGATC ((((((....))))))	47.2 °C	-36.3 kcal/mol
GTACTCGCGAAAGCGTAC (((..(((....))))))	30.4 °C	-11.1 kcal/mol
GCACAGCGAAAGCTAGGC ((..(((....)))..))	45.2 °C	-15.4 kcal/mol
GTATTTGGAAACAGATAC ((((.((....)).))))	32.4 °C	-24.7 kcal/mol
GCACAGCGAAAGCTCCGC ((..(((....)))..))	28.1 °C	-9.89 kcal/mol
GTTAGTGGAAACGCTAAC (((((.(....).)))))	45.3 °C	-31.8 kcal/mol
GGAACGGAAACGTTCC ((((((....))))))	64.2 °C	-40.4 kcal/mol
GGGCGACCGAAAGGTCCC (((..(((....))))))	49.8 °C	-13 kcal/mol
GTGTCAGAAATGACAC ((((((....))))))	56.4 °C	-35.9 kcal/mol
GCGAGGCGAAAGCCTGGC ((.((((....)))).))	66.5 °C	-24.8 kcal/mol
GTCCTTCGAAAGAAAGAC (((.(((....))).)))	34.4 °C	-19.1 kcal/mol
GGTTAGGAAACTAACC ((((((....))))))	52.3 °C	-35.6 kcal/mol
GTTCACGGAAACGTGGAC ((.((((....)))).))	52.8 °C	-29.2 kcal/mol
GGGGTAGGAAACTGTCCC (((..((....))..)))	36.2 °C	-25.5 kcal/mol
GGTCTCGAAAGAGTACC ((((((....))).)))	46.8 °C	-24.3 kcal/mol
GTTAGAGAAATCTAAC ((((((....))))))	38.4 °C	-27.9 kcal/mol
GGCGTCCCGAAAGGGGCC (((..(((....))))))	50.4 °C	-14.3 kcal/mol
GCCTACCCGAAAGGGGGC (((..(((....))))))	52.4 °C	-17.3 kcal/mol

— the array DNA melting data of Ke et al. (doi:10.1101/2024.01.08.574731)
